From ChEMBL document CHEMBL1127839, “In vitro photoinduced cytotoxicity and DNA binding properties of psoralen and coumarin conjugates of netropsin analogues: DNA sequence-directed alkylation and cross-link formation” (J Med Chem, 1994)

Experiments:
[1] = tested on: Nucleic Acid; experiment: Apparent binding constant was determined by ethidium displacement assay in poly (dG-dC); type: nucleic-acid assay
[2] = tested on: Nucleic Acid; experiment: Apparent binding constant was determined by ethidium displacement assay in pol (dA-dT); type: nucleic-acid assay
[3] = tested on: Nucleic Acid; experiment: Apparent binding constant was determined by ethidium displacement assay in coliphage T4 DNA; type: nucleic-acid assay
[4] = Dose to produce photoinduced DNA cross-link formation on isolated DNA
[5] = tested on: Panel leukemia (Carcinoma cell lines); experiment: In vitro photocytotoxicity is evaluated against human chronic myeloid leukemia cells grown in culture under the dark conditions; type: functional, cell-based
Method in brief: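 Human chronic myeloid leukemia K562 cells were given a 1 h drug exposure (0.01-100 μM final, from DMSO stocks) at 37 °C in the dark, then washed, with no UV irradiation. Cells were cultured 4-5 days in the dark in 96-well plates, 8 wells per sample. MTT was added for 5 h and formazan dissolved in DMSO was read at 550 nm. IC50 was taken from the dose-response curve.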

[6] = tested on: Panel leukemia (Carcinoma cell lines); experiment: In vitro photocytotoxicity is evaluated against human chronic myeloid leukemia cells grown in culture irradiated at 366 nM; type: functional, cell-based; conditions: light or radiation study
Method in brief: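 K562 cells in RPMI 1640 with 10% FCS and 2 mM glutamine were exposed to drug at 0.01-100 μM final for 1 h at 37 °C in the dark. They were washed, then irradiated in PBS for 2 min at 366 nm (420 μW/cm², 5 cm, no filters). Cells were plated at 8 wells per sample and grown 4-5 days in the dark. Readout was MTT at 550 nm; IC50 was taken from the dose-response curve.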

[7] = tested on: Nucleic Acid; experiment: Apparent binding constant was determined by ethidium displacement assay in calf thymus; type: nucleic-acid assay; conditions: Bos taurus
[8] = Dose to produce […] on isolated DNA; no DNA cross-links

Structure (SMILES) | Binding constant [1] [M⁻¹] | Binding constant [2] [M⁻¹] | Binding constant [3] [M⁻¹] | XL50 [4] [µM] | Binding constant [7] [M⁻¹] | XL50 [8] | IC50 [5] [µM] | IC50 [6] [µM]
CN(C)CCNC(=O)c1cc(NC(=O)c2cc(NC(=O)CCCCOc3c4occc4cc4ccc(=O)oc34)cn2C)cn1C | 90000 | 290000 | 660000 | 0.005 | 550000 | – | > 100 | 0.3
Cn1cc(NC(=O)c2cc(NC(=O)c3cc(NC=O)cn3C)cn2C)cc1C(=O)NCCC(=N)N | 200000 | 3.48e+07 | 650000 | – | 770000 | – | – | –
CN(C)CCNC(=O)c1cc(NC(=O)c2cc(NC(=O)CCCCOc3ccc4ccc(=O)oc4c3)cn2C)cn1C | 110000 | 3.5e+06 | 120000 | – | 170000 | No DNA crosslinks | > 100 | 75
CN(C)CCNC(=O)c1nc(NC(=O)c2nc(NC(=O)CCCCOc3c4occc4cc4ccc(=O)oc34)cn2C)cn1C | 210000 | 90000 | 270000 | 1.6 | 40000 | – | 55 | 4.5

Second part, led by results:

Binding constant [1] [M⁻¹] | Binding constant [2] [M⁻¹] | Binding constant [3] [M⁻¹] | XL50 [4] [µM] | Binding constant [7] [M⁻¹] | XL50 [8] | Structure (SMILES) | IC50 [5] [µM] | IC50 [6] [µM]
140000 | 110000 | 100000 | – | 100000 | No DNA crosslinks | CN(C)CCNC(=O)c1nc(NC(=O)c2nc(NC(=O)CCCCOc3ccc4ccc(=O)oc4c3)cn2C)cn1C | > 100 | 40
25000 | 17000 | 14000 | 18 | 48000 | – | COc1c2occc2cc2ccc(=O)oc12 [METHOXSALEN] | > 100 | 100
